Test results reported in ChEMBL document CHEMBL2346509, “Novel R-roscovitine NO-donor hybrid compounds as potential pro-resolution of inflammation agents” (2013).
Active and inactive are the calls of the source. The calls are words filed in the database; no cut-off is given here.

Tests used:
Neutrophil [1] = assay: Induction of apoptosis in human neutrophils assessed as pre-necrotic cells at 3 uM after 6 hrs by annexin V/propidium iodide staining based flow cytometric analysis; assay type: functional
Method in brief: (§1)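 Neutrophils isolated from peripheral blood of healthy volunteers (>96% purity), resuspended at 5 × 10^6/mL in IMDM with penicillin, streptomycin and 0.1% w/v BSA. Compounds from 50 mM DMSO stocks (final DMSO 0.04–0.12%) were added just before cells, in duplicate, at 37 °C, 5% CO2. Cells were stained with annexin V in Ca-containing HBSS on ice for 10 min in the dark, PI was added, and cells were analysed by flow cytometry. Diff-Quick morphology confirmed results.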

Neutrophil [2] = assay: Induction of apoptosis in human neutrophils assessed as cellular shrinkage and nuclear pyknosis at 3 uM after 6 hrs by light microscopy analysis; assay type: functional, cell-based
Method in brief: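 Neutrophils isolated from healthy volunteers' citrated blood by dextran sedimentation and a density gradient (granulocytes at the 70:81 boundary, >96% pure). Cells at 5 × 10^6/mL in IMDM with penicillin/streptomycin and 0.1% BSA, 37 °C, 5% CO2, treated in duplicate. Final DMSO 0.04–0.12%. Cells cytocentrifuged, methanol-fixed 2 min, Diff-Quick stained, and scored for apoptotic morphology at 40× and 100×.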

Neutrophil [3] = assay: Induction of apoptosis in human neutrophils assessed as viable cells at 3 uM after 6 hrs by annexin V/propidium iodide staining based flow cytometric analysis; assay type: functional; settings: read-out: Activity; method in brief: as §1
Neutrophil [4] = assay: Induction of apoptosis in human neutrophils assessed as pre-necrotic cells at 3 to 10 uM after 6 hrs by annexin V/propidium iodide staining based flow cytometric analysis in presence of ODQ; assay type: functional, cell-based
Method in brief: (§2)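 Human blood neutrophils at 5 × 10^6/mL in IMDM/0.1% BSA with antibiotics were pre-incubated for 15 min with L-NAME (prepared in IMDM) or with ODQ (10 μM; from a 10 mM stock in 0.01% NaOH). Test compounds were then added from DMSO stocks and cells cultured in duplicate at 37 °C, 5% CO2. Apoptosis was read by annexin V/PI flow cytometry.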

Neutrophil [5] = assay: Induction of apoptosis in human neutrophils assessed as secondary necrosis at 10 uM after 8 hrs by annexin V/propidium iodide staining based flow cytometric analysis
Neutrophil [6] = assay: Induction of apoptosis in human neutrophils assessed as apoptotic cells at 3 uM after 6 hrs by annexin V/propidium iodide staining based flow cytometric analysis; assay type: functional; method in brief: as §1
Neutrophil [7] = assay: Induction of apoptosis in human neutrophils at 10 uM by annexin V/propidium iodide staining based flow cytometric analysis; assay type: functional, cell-based; settings: TDE = time-dependent effect; method in brief: as §1
Neutrophil [8] = assay: Induction of apoptosis in human neutrophils assessed as pre-necrotic cells at 3 to 10 uM after 6 hrs by annexin V/propidium iodide staining based flow cytometric analysis in presence of L-NAME; assay type: functional, cell-based; method in brief: as §2
Neutrophil [9] = assay: Induction of apoptosis in human neutrophils assessed as pre-necrotic cells at 3 uM after 6 hrs by annexin V/propidium iodide staining based flow cytometric analysis in presence of PTIO; assay type: functional, cell-based
Method in brief: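 Healthy-volunteer neutrophils (>96% pure) at 5 × 10^6/mL in IMDM with 0.1% BSA and penicillin/streptomycin, 37 °C, 5% CO2, in duplicate. Co-incubated with the NO scavenger PTIO, made directly in IMDM. Final DMSO 0.04–0.12%. Cells stained with annexin V (1/500 in CaCl2–HBSS binding buffer) 10 min on ice in the dark, then PI added before flow cytometry.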

Neutrophil [10] = assay: Induction of apoptosis in human neutrophils assessed as necrotic cells at 3 uM after 6 hrs by annexin V/propidium iodide staining based flow cytometric analysis; assay type: functional; method in brief: as §1
Neutrophil [11] = assay: Induction of apoptosis in human neutrophils assessed as pre-necrotic cells after 6 hrs by annexin V/propidium iodide staining based flow cytometric analysis; assay type: functional, cell-based; method in brief: as §1

What does the source list for `CC[C@H](CO)Nc1nc(NCc2ccccc2)c2ncn(C(C)C)c2n1` [SELICICLIB]?
Activity (Neutrophil [1]): 0.033%; Activity (Neutrophil [2]): Active; viability at 3 µM (Neutrophil [3]): 92.6%; Activity (Neutrophil [4]): Active; Activity (Neutrophil [5]): Active; Activity (Neutrophil [6]): 6.98%; Activity (Neutrophil [7]): tde; Activity (Neutrophil [8]): Active; Activity (Neutrophil [9]): Active; Activity (Neutrophil [10]): 0.386%

For `CC[C@H](COC(=O)CCCO[N+](=O)[O-])Nc1nc(NCc2ccccc2)c2ncn(C(C)C)c2n1`, which Activity (Neutrophil [4]) is on record?
The Activity was “Active”.

And the Activity (Neutrophil [5])?
Its Activity is “Active”.

What about the Activity (Neutrophil [11]) of the same compound?
The Activity was “Dose-dependent effect”.

And the Activity (Neutrophil [7])?
Its Activity is “tde”.

And the Activity (Neutrophil [8])?
The Activity was “Active”.

Which results are given for `CC[C@H](CO)Nc1nc(NCc2ccc(OCc3no[n+]([O-])c3C(N)=O)cc2)c2ncn(C(C)C)c2n1`?
Activity (Neutrophil [4]): Active; Activity (Neutrophil [5]): Active; Activity (Neutrophil [11]): Dose-dependent effect; Activity (Neutrophil [7]): tde; Activity (Neutrophil [8]): Active

`CN1C(=O)[C@]23CC4=CC=C[C@H](O)[C@H]4N2C(=O)[C@@]1(CO)SS3` was tested. Which Activity (Neutrophil [9]) did it give?
The Activity was “Active”.

How did the Activity (Neutrophil [11]) turn out when `CC[C@H](CO)Nc1nc(NCc2ccc(OCc3nonc3C(N)=O)cc2)c2ncn(C(C)C)c2n1` was run?
The Activity was “Dose-dependent effect”.

`CC[C@H](CO)Nc1nc(NCc2ccc(OCCCO[N+](=O)[O-])cc2)c2ncn(C(C)C)c2n1` was tested. Which Activity (Neutrophil [1]) did it give?
Its Activity is 0.017%.

What about the Activity (Neutrophil [2]) of the same compound?
Its Activity is “Active”.

And the viability at 3 µM (Neutrophil [3])?
The viability at 3 µM was 12.5%.

And the Activity (Neutrophil [4])?
Its Activity is “Active”.

And the Activity (Neutrophil [5])?
The Activity was “Active”.

And the Activity (Neutrophil [6])?
The Activity was 86.9%.

What about the Activity (Neutrophil [11]) of the same compound?
Its Activity is “Dose-dependent effect”.

What about the Activity (Neutrophil [7]) of the same compound?
Its Activity is “tde”.

And the Activity (Neutrophil [8])?
Its Activity is “Active”.

What about the Activity (Neutrophil [9]) of the same compound?
Its Activity is “inactive”.

What about the Activity (Neutrophil [10]) of the same compound?
Its Activity is 0.63%.

How did the Activity (Neutrophil [4]) turn out when `CC[C@H](CO)Nc1nc(NCc2ccc(OCCCOC)cc2)c2ncn(C(C)C)c2n1` was run?
Its Activity is “Active”.

And the Activity (Neutrophil [11])?
Its Activity is “Dose-dependent effect”.

And the Activity (Neutrophil [8])?
The Activity was “Active”.
